≈ marks a conversion by molar mass, not a printed value.
Assays:
Type in all cases: functional
[1] = system: Escherichia coli; assay: Antimicrobial activity against aac(6')-Ib-cr-negative Escherichia coli PU12T harboring wild-type GyrA, GyrB, ParC and qnrS genes by agar dilution method in presence of Tazobactam
How it was run: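 Transconjugants came from conjugation of qnr and/or aac(6')-Ib-cr donors into azide-resistant E. coli J53. […] MICs were measured by CLSI agar dilution (M7-A7) and interpreted per M100-S17.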

[2] = system: Citrobacter freundii; assay: Antimicrobial activity against aac(6')-Ib-cr-positive Citrobacter freundii PU55 harboring GyrA T83I, ParC S80I mutant, wild-type GyrB, qnrA genes by agar dilution method in presence of Tazobactam
How it was run: (§1)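 MICs were determined by CLSI agar dilution (M7-A7) and interpreted by CLSI M100-S17 breakpoints. The curator's line names the β-lactamase inhibitor added.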

[3] = system: Citrobacter freundii; assay: Antimicrobial activity against aac(6')-Ib-cr-positive Citrobacter freundii PU55T harboring wild-type GyrA, ParC, GyrB and qnrA genes by agar dilution method in presence of Tazobactam
How it was run: (§2)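 MICs were determined by the CLSI agar dilution method (M7-A7) and interpreted against CLSI M100-S17 breakpoints.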

[4] = system: Enterobacter cloacae; assay: Antimicrobial activity against aac(6')-Ib-cr-negative Enterobacter cloacae WH42T harboring qnrA gene by agar dilution method in presence of Tazobactam; how it was run: as §2
[5] = system: Escherichia coli; assay: Antimicrobial activity against aac(6')-Ib-cr-negative Escherichia coli PU12 harboring GyrA S83L mutant, wild-type GyrB, ParC and qnrS genes by agar dilution method in presence of Tazobactam
How it was run: (§3)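 MICs measured by CLSI agar dilution (M7-A7) and interpreted against CLSI M100-S17 breakpoints. Strains were clinical Enterobacteriaceae isolates or the azide-resistant E. coli J53 recipient.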

[6] = system: Enterobacter cloacae; assay: Antimicrobial activity against aac(6')-Ib-cr-negative Enterobacter cloacae FJ61 harboring GyrA S83I, GyrA D87A, ParC S80I mutant, wild-type GyrB and qnrS genes by agar dilution method in presence of Tazobactam; how it was run: as §2
[7] = system: Enterobacter cloacae; assay: Antimicrobial activity against aac(6')-Ib-cr-positive Enterobacter cloacae FJ63 harboring GyrA S83I, GyrA D87A, ParC S80I mutant, wild-type GyrB and qnrS genes by agar dilution method in presence of Tazobactam; how it was run: as §2
[8] = system: Klebsiella pneumoniae; assay: Antimicrobial activity against aac(6')-Ib-cr-positive Klebsiella pneumoniae JN41 harboring GyrA S83I, ParC S80I mutant, wild-type GyrB and qnrB genes by agar dilution method in presence of Tazobactam; how it was run: as §3
[9] = system: Citrobacter freundii; assay: Antimicrobial activity against aac(6')-Ib-cr-negative Citrobacter freundii JN64T harboring qnrA gene by agar dilution method in presence of Tazobactam; how it was run: as §2
[10] = system: Enterobacter cloacae; assay: Antimicrobial activity against aac(6')-Ib-cr-negative Enterobacter cloacae SH39T harboring qnrA gene by agar dilution method
[11] = system: Enterobacter cloacae; assay: Antimicrobial activity against aac(6')-Ib-cr-negative Enterobacter cloacae SH39T harboring qnrA gene by agar dilution method in presence of clavulanic acid
How it was run: (§4)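 Transconjugants came from conjugation of qnr and/or aac(6')-Ib-cr-carrying donors with azide-resistant E. coli J53. […] MICs were determined by CLSI agar dilution (M7-A7) and interpreted by M100-S17.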

[12] = system: Klebsiella pneumoniae; assay: Antimicrobial activity against aac(6')-Ib-cr-negative Klebsiella pneumoniae SY22T harboring qnrS gene by agar dilution method; how it was run: as §2
[13] = system: Klebsiella pneumoniae; assay: Antimicrobial activity against aac(6')-Ib-cr-positive Klebsiella pneumoniae SY26 harboring GyrA S83I, ParC S80I mutant, wild-type GyrB and qnrB genes by agar dilution method in presence of clavulanic acid; how it was run: as §3
[14] = system: Citrobacter freundii; assay: Antimicrobial activity against aac(6')-Ib-cr-positive Citrobacter freundii TJ15 harboring GyrA T83I, ParC S80I mutant, wild-type GyrB, qnrB genes by agar dilution method; how it was run: as §2
[15] = system: Citrobacter freundii; assay: Antimicrobial activity against aac(6')-Ib-cr-positive Citrobacter freundii TJ15 harboring GyrA T83I, ParC S80I mutant, wild-type GyrB, qnrB genes by agar dilution method in presence of clavulanic acid; how it was run: as §1
[16] = system: Citrobacter freundii; assay: Antimicrobial activity against aac(6')-Ib-cr-positive Citrobacter freundii TJ15T harboring wild-type GyrA, ParC, GyrB genes by agar dilution method; how it was run: as §2
[17] = system: Enterobacter cloacae; assay: Antimicrobial activity against aac(6')-Ib-cr-negative Enterobacter cloacae WH42T harboring qnrA gene by agar dilution method in presence of clavulanic acid; how it was run: as §4
[18] = system: Klebsiella pneumoniae; assay: Antimicrobial activity against aac(6')-Ib-cr-positive Klebsiella pneumoniae WH99 harboring wild-type GyrA, ParC, GyrB and qnrB genes by agar dilution method
How it was run: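 MICs were determined on clinical isolates by CLSI agar dilution (M7-A7) and interpreted against CLSI M100-S17 breakpoints.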

[19] = system: Escherichia coli; assay: Antimicrobial activity against Escherichia coli J53 harboring wild-type GyrA, ParC, GyrB genes by agar dilution method in presence of beta-lactamase inhibitor clavulanic acid; how it was run: as §1
[20] = system: Escherichia coli; assay: Antimicrobial activity against aac(6')-Ib-cr-negative Escherichia coli PU12 harboring GyrA S83L mutant, wild-type GyrB, ParC and qnrS genes by agar dilution method; how it was run: as §2
[21] = system: Escherichia coli; assay: Antimicrobial activity against aac(6')-Ib-cr-negative Escherichia coli PU12 harboring GyrA S83L mutant, wild-type GyrB, ParC and qnrS genes by agar dilution method in presence of clavulanic acid; how it was run: as §1
[22] = system: Enterobacter cloacae; assay: Antimicrobial activity against aac(6')-Ib-cr-negative Enterobacter cloacae FJ61 harboring GyrA S83I, GyrA D87A, ParC S80I mutant, wild-type GyrB and qnrS genes by agar dilution method in presence of clavulanic acid; how it was run: as §3
[23] = system: Enterobacter cloacae; assay: Antimicrobial activity against aac(6')-Ib-cr-positive Enterobacter cloacae FJ63 harboring GyrA S83I, GyrA D87A, ParC S80I mutant, wild-type GyrB and qnrS genes by agar dilution method
[24] = system: Enterobacter cloacae; assay: Antimicrobial activity against aac(6')-Ib-cr-positive Enterobacter cloacae FJ63T harboring qnrS gene by agar dilution method in presence of clavulanic acid; how it was run: as §4
[25] = system: Enterobacter cloacae; assay: Antimicrobial activity against aac(6')-Ib-cr-negative Enterobacter cloacae FJ67 harboring […] and qnrS genes by agar dilution method
[26] = system: Klebsiella pneumoniae; assay: Antimicrobial activity against aac(6')-Ib-cr-positive Klebsiella pneumoniae GZ40 harboring GyrA S83I, ParC S80I mutant, wild-type GyrB and qnrB genes by agar dilution method; how it was run: as §2
[27] = system: Enterobacter cloacae; assay: Antimicrobial activity against aac(6')-Ib-cr-negative Enterobacter cloacae GZ51T harboring qnrA gene by agar dilution method
[28] = system: Klebsiella pneumoniae; assay: Antimicrobial activity against aac(6')-Ib-cr-positive Klebsiella pneumoniae JN132T harboring qnrB gene by agar dilution method
How it was run: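 Transconjugants were made by conjugating a qnr/aac(6')-Ib-cr donor with azide-resistant E. coli J53. Selection used Trypticase soy agar with sodium azide 150 µg/ml and sulfamethoxazole 180 µg/ml. […] MICs were read by CLSI agar dilution (M7-A7) and interpreted per M100-S17.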

[29] = system: Citrobacter freundii; assay: Antimicrobial activity against aac(6')-Ib-cr-negative Citrobacter freundii JN64T harboring qnrA gene by agar dilution method in presence of clavulanic acid; how it was run: as §4
[30] = system: Citrobacter freundii; assay: Antimicrobial activity against aac(6')-Ib-cr-positive Citrobacter freundii JS33T harboring qnrA gene by agar dilution method; how it was run: as §2

## CCN1CCN(C(=O)N[C@@H](C(=O)N[C@@H]2C(=O)N3[C@@H]2SC(C)(C)[C@@H]3C(=O)O)c2ccccc2)C(=O)C1=O [PIPERACILLIN]
[1]
  MIC: 1 mg/L
[2]
  MIC: 64 mg/L
[3]
  MIC: 4 mg/L
[4]
  MIC: 1 mg/L
[5]
  MIC: 1 mg/L
[6]
  MIC: 8 mg/L
[7]
  MIC: > 256 mg/L
[8]
  MIC: 4 mg/L
[9]
  MIC: 4 mg/L

## CO/N=C(\C(=O)N[C@@H]1C(=O)N2C(C(=O)O)=C(COC(C)=O)CS[C@H]12)c1csc(N)n1 [CEFOTAXIME]
[10]
  MIC: 0.032 mg/L (≈ 0.0703 µM)
[11]
  MIC: 0.032 mg/L
[12]
  MIC: 0.5 mg/L (≈ 1.1 µM)
[13]
  MIC: 8 mg/L
[14]
  MIC: 1 mg/L (≈ 2.2 µM)
[15]
  MIC: 16 mg/L
[16]
  MIC: 0.125 mg/L (≈ 0.274 µM)
[17]
  MIC: 0.032 mg/L
[18]
  MIC: 32 mg/L (≈ 70.3 µM)
[19]
  MIC: 0.032 mg/L
[20]
  MIC: 16 mg/L (≈ 35.1 µM)
[21]
  MIC: 0.032 mg/L
[22]
  MIC: 8 mg/L
[23]
  MIC: > 256 mg/L
[24]
  MIC: 0.032 mg/L
[25]
  MIC: 256 mg/L (≈ 562 µM)
[26]
  MIC: > 256 mg/L
[27]
  MIC: 32 mg/L (≈ 70.3 µM)
[28]
  MIC: 32 mg/L (≈ 70.3 µM)
[29]
  MIC: 0.064 mg/L
[30]
  MIC: 0.125 mg/L (≈ 0.274 µM)
